Experimental findings from ChEMBL document CHEMBL1140891, “Design, synthesis and biological evaluation of novel stilbene-based antitumor agents” (Bioorg Med Chem, 2009) are described below.

One data set concerns SNU-423. The experiment in a line: Cytotoxicity against human SNU423 cells after 48 hrs by alamar blue assay. The format is functional, cell-based. To be noted: SNU-423, 48 h. The procedure, abridged:
(§1)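 MDA-MB231, MiaPaCa2 and SNU423 cells (ATCC) were grown in DMEM, and UCI-101 cells in IMDM. Both media had 10% FBS plus penicillin/streptomycin/glutamine, under 5% CO2. Cells were treated for 48 h at seven concentrations from 0 to 3.0. Alamar Blue was added at 1/10 volume and OD was read at 570 and 600 nm. % growth inhibition versus untreated cells used extinction-coefficient formula; IC50 from three experiments.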

The nature of data set [1]: Cytotoxicity against human UCI101 cells after 48 hrs by alamar blue assay. In kind it is functional, cell-based. To be noted: UCI101, 48 h. The procedure, abridged:
as §1
For orientation: The colour change of resazurin is a common sign of viable cells or microbes.

The next data set deals with MIA PaCa-2. In words: Cytotoxicity against human MIAPaCa2 cells after 48 hrs by alamar blue assay. The format is functional, cell-based. To be noted: MIA PaCa-2, 48 h. The procedure, abridged: as §1
For another data set, the system named is MDA-MB-231. In words: Cytotoxicity against human MDA-MB-231 cells after 48 hrs by alamar blue assay. The format is functional, cell-based. The settings on record: MDA-MB-231, 48 h. In a few lines:
as §1

The nature of data set [2]: Solubility in water. The format is physicochemical.
A short description of data set [3]: Inhibition of tubulin without microtubule associated protein polymerization at 5 uM after 60 mins.
For another data set, the system named is HL-60. The experiment in a line: Induction of apoptosis in human HL60 cells by flow cytometry. In kind it is functional, cell-based. On the technique in general: Flow cytometry measures light scatter and fluorescence of single cells or particles in a stream.

The source made the active and inactive calls. The calls are words filed in the database; no cut-off is given here.

The term IC50 denotes the concentration at which inhibition is half-maximal. Read a high IC50 as weaker potency. The term solubility denotes the dissolved amount per volume that the medium holds. Read a low solubility as a poorly soluble substance.

For the compound `COc1cc(/C=C\c2ccc3cc[nH]c3c2)cc(OC)c1`, the IC50 is 700 nM in the data set on SNU-423, 250 nM in data set [1], 200 nM with MIA PaCa-2 and 250 nM in the data set with MDA-MB-231.

With `COc1ccc(/C=C\c2ccc3[nH]ccc3c2)cc1N`, in data set [1], the IC50 was 5000 nM.

With `COc1cc(/C=C\c2ccc(OC)c(N)c2)cc(OCC(=O)O)c1`, in data set [1], the IC50 was greater than 10000 nM.

In data set [2], `COc1cc(/C=C\c2ccc(OC)c(NC(=O)OCCN3CCOCC3)c2)cc(OC)c1` [listing 1 of 2 here] gave a solubility of less than 1000 µg/mL.

`COc1cc(/C=C\c2ccc(OC)c(NC(=O)NCCN3CCOCC3)c2)cc(OC)c1` returned an IC50 in data set [1] greater than 10000 nM.

In turn, `COc1cc(/C=C\c2ccc(OC)c(NC(=O)OCCN3CCOCC3)c2)cc(OC)c1.O=C(O)C(=O)O` returned a solubility in data set [2] of 5900 µg/mL.

`COc1cc(/C=C\c2ccc(OC)c(NC(=O)OCCOCCOCCO)c2)cc(OC)c1` came in with an IC50 in data set [1] greater than 10000 nM.

In turn, `C=CCOc1cc(/C=C\c2ccc(OC)c(N)c2)cc(OC)c1` yielded a half-inhibitory concentration (IC50) in data set [1] of 200 nM.

Consider `CC[C@]1(O)C[C@H]2CN(CCc3c([nH]c4ccccc34)[C@@](C(=O)OC)(c3cc4c(cc3OC)N(C=O)[C@H]3[C@@](O)(C(=O)OC)[C@H](OC(C)=O)[C@]5(CC)C=CCN6CC[C@]43[C@@H]65)C2)C1` [VINCRISTINE], for which the IC50 amounted to 10 nM with SNU-423, 20 nM in data set [1], 15 nM in the data set with MIA PaCa-2 and 15 nM in the data set with MDA-MB-231.

In the case of `COc1cc(/C=C\c2ccc3[nH]cnc3c2)cc(OC)c1`, the IC50 with SNU-423 came to 1000 nM; in data set [1], 260 nM; with MIA PaCa-2, 800 nM; in the data set on MDA-MB-231 it was 800 nM.

As to `COc1cc2c(c(OC)c1OC)-c1ccc(OC)c(=O)cc1[C@@H](NC(C)=O)CC2` [COLCHICINE], the IC50 in the data set with SNU-423 was 25 nM; in data set [1] it was 30 nM; with MIA PaCa-2, 25 nM; in the data set with MDA-MB-231 it was 20 nM. Besides, the result in data set [3] was Active.

With `CCOc1cc(/C=C\c2ccc(OC)c(N)c2)cc(OC)c1`, half-maximal inhibition in data set [1] (IC50) was put at 80 nM. For the same compound, in data set [3], the result was Active.

Regarding `COc1cc(/C=C\c2ccc3c(ccn3C)c2)cc(OC)c1`, the IC50 with SNU-423 was 30 nM; in data set [1], 40 nM; in the data set with MIA PaCa-2, 80 nM; in the data set on MDA-MB-231, 80 nM. In data set [2], the solubility was less than 1000 µg/mL.

Regarding `COc1cc(/C=C\c2ccc(OC)c(NC(=O)OCCN3CCOCC3)c2)cc(OC)c1` [listing 2 of 2 here], the IC50 (in the data set with SNU-423; in data set [1]) was 5000 nM each time.

In the case of `COc1cc(/C=C\c2ccc(OC)c(N)c2)cc(OC(C)C)c1`, the IC50 in data set [1] is 100 nM.

As for `COc1cc(/C=C\c2ccc(OC)c(N)c2)cc(OCCO)c1`, the IC50 was 200 nM in the data set on SNU-423, 150 nM in data set [1], 180 nM in the data set with MIA PaCa-2 and 80 nM in the data set with MDA-MB-231.

On to `COc1cc(/C=C\c2ccc(OC)c(N)c2)cc(OC)c1` [listing 1 of 2 here], for which the solubility in data set [2] is less than 1000 µg/mL.

In the case of `COc1cc(/C=C\c2ccc(OC)c(N)c2)cc(OC)c1` [listing 2 of 2 here], the result in data set [3] was Active.

Consider `COc1cc(/C=C\c2ccc3[nH]ccc3c2)cc(OC)c1`, for which the IC50 in the data set on SNU-423 came to 700 nM; in data set [1], 250 nM; with MIA PaCa-2, 200 nM; with MDA-MB-231 it was 250 nM.

Consider `COc1cc(/C=C\c2ccc3ccn(C)c3c2)cc(OC)c1`, for which the IC50 in data set [1] came out at 220 nM.

For `COc1cc(O)cc(/C=C\c2ccc(OC)c(N)c2)c1`, the IC50 in the data set with SNU-423 came to 2000 nM; in data set [1] it was 800 nM; in the data set on MIA PaCa-2, 700 nM; in the data set on MDA-MB-231 it was 800 nM. Further, the outcome in data set [3] was Active.

For the compound `COc1cc(/C=C\c2ccc(OC)c(N)c2)cc(OC)c1.Cl`, the half-maximal inhibitory concentration (IC50) with SNU-423 is 30 nM; with HL-60, 30 nM; in data set [1] it was 30 nM; in the data set on MIA PaCa-2, 40 nM; with MDA-MB-231 it was 30 nM. For the same compound, the solubility in data set [2] was 6000 µg/mL.

Consider `COc1ccc(/C=C\c2cc(OC)c(OC)c(OC)c2)cc1O` [COMBRETASTATIN A4], for which the 50% inhibitory concentration (IC50) in the data set on SNU-423 is 6 nM; in data set [1], 2 nM; in the data set with MIA PaCa-2, 8 nM; with MDA-MB-231 it was 4 nM.

With `COc1cc(/C=C\c2ccc(OC)c(O)c2)cc(OC)c1`, the IC50 in the data set with SNU-423 amounted to 15 nM; in the data set with HL-60, 30 nM; in data set [1] it was 30 nM.

For the compound `COc1cc(/C=C\c2ccc(OC)c(N)c2)cc(OC)c1.O=C(O)C(=O)O`, the solubility in data set [2] is less than 1000 µg/mL.

The compound `COc1ccc(/C=C\c2ccc3c(ccn3C)c2)cc1N` displayed an IC50 in data set [1] of 200 nM. Moreover, in data set [2], the solubility is less than 1000 µg/mL.
